Here are results for six compounds from ChEMBL document CHEMBL1132437, “Synthesis and antimicrobial activity of 4H-4-oxoquinolizine derivatives: consequences of structural modification at the C-8 position” (1999).

In brackets after ≈: the same amount, converted by molar mass. Some results are limits rather than exact numbers.

Type in all cases: functional
In experiment [1] the test system is Enterococcus faecium. The experiment in a line: In vitro antibacterial activity against gram-positive Enterococcus faecium ATCC 8043. A digest of the protocol: (§1)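 Agar dilution MIC determination following the National Committee for Clinical Laboratory Standards recommendations.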
Experiment [2] has as its system Escherichia coli. The experiment can be described thus: In vitro antibacterial activity against Escherichia coli KNK 437 a ciprofloxacin less sensitive strain. A digest of the protocol:
as §1

Experiment [3] deals with Pseudomonas aeruginosa. The experiment can be described thus: In vitro antibacterial activity against Gram-negative Pseudomonas aeruginosa 5007. A digest of the protocol: as §1
Experiment [4] relates to Pseudomonas aeruginosa. The experiment in a line: In vitro antibacterial activity against gram negative P. aeruginosa DPHP 5263. The gist of the method: as §1
Experiment [5] concerns Burkholderia cepacia. The experiment in a line: In vitro antibacterial activity against gram negative Pseudomonas cepacia 2961. A digest of the protocol: as §1
Experiment [6] concerns Staphylococcus aureus. The experiment in a line: In vitro antibacterial activity against gram-positive Staphylococcus aureus 1775. The gist of the method:
as §1

In experiment [7] the test system is Staphylococcus aureus. The experiment in a line: In vitro antibacterial activity against gram-positive Staphylococcus aureus NCTC 10649M. A digest of the protocol: as §1
For experiment [8], the system named is Streptococcus pyogenes. The experiment can be described thus: In vitro antibacterial activity against gram positive Streptococcus pyogenes 930. A digest of the protocol:
as §1

In experiment [9] the test system is Pseudomonas aeruginosa. The experiment in a line: In vivo efficacy against Pseudomonas aeruginosa 5007 in mouse protection test after subcutaneous administration. The following applies: Pseudomonas aeruginosa, sc; read-out: ED50. The gist of the method:
(§2)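 Mouse protection model: mice infected intravenously with 100-fold LD50 of the organism. Compound given by subcutaneous injection or oral gavage at 1 and 5 h after infection, over a dose range. Deaths tracked for 7 days post-inoculation. ED50 is the dose giving 50% survival of treated mice over the trial.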

Experiment [10] deals with Staphylococcus aureus. The experiment in a line: In vivo efficacy against Staphylococcus aureus NCTC 10649M in mouse protection test after p.o. administration. The settings on record: Staphylococcus aureus, po; read-out: ED50. The gist of the method:
as §2

The test system of experiment [11] is Staphylococcus aureus. The experiment can be described thus: In vivo efficacy against Staphylococcus aureus NCTC 10649M in mouse. The following applies: Staphylococcus aureus; read-out: ED50. A digest of the protocol: as §2
Experiment [12] deals with Mus musculus. The experiment can be described thus: In vivo efficacy against Streptococcus pneumoniae ATCC 6303 in mouse protection test after administration by oral gavage. The gist of the method:
as §2

For experiment [13], the system named is Streptococcus pneumoniae. The experiment in a line: In vivo efficacy against Streptococcus pneumoniae ATCC 6303 in mouse protection test after s.c. administration. The settings on record: Streptococcus pneumoniae, sc; read-out: ED50. The gist of the method: as §2
Experiment [14] has as its system Mus musculus. The experiment in a line: In vivo efficacy against Pseudomonas aeruginosa 5007 in mouse protection test after administration by oral gavage. The gist of the method:
as §2

Experiment [15] deals with Escherichia coli. The experiment in a line: In vivo efficacy against Escherichia coli JUHL in mouse protection test after p.o. administration. The following applies: Escherichia coli, po; read-out: ED50. The gist of the method: as §2
Experiment [16] concerns Escherichia coli. The experiment can be described thus: In vivo efficacy against Escherichia coli JUHL in mouse protection test after subcutaneous administration. The following applies: Escherichia coli, sc; read-out: ED50. The gist of the method: as §2
Experiment [17] deals with Escherichia coli. The experiment in a line: In vitro antibacterial activity against gram negative Escherichia coli KNK 437. The gist of the method:
as §1

Experiment [18] concerns Mus musculus. The experiment in a line: InIn vivo efficacy against Escherichia coli JUHL in mouse protection test after administration by oral gavage. A digest of the protocol: as §2
In experiment [19] the test system is Mus musculus. The experiment can be described thus: In vivo efficacy against Pseudomonas aeruginosa 5007 in mouse protection test after administration by oral gavage. The gist of the method:
as §2

In experiment [20] the test system is Mus musculus. The experiment in a line: IIn vivo efficacy against Escherichia coli JUHL in mouse protection test after administration by oral gavage. A digest of the protocol:
as §2

For experiment [21], the system named is Mus musculus. The experiment in a line: In vivo efficacy against Pseudomonas aeruginosa 5007 in mouse protection test […]. The gist of the method: as §2
For experiment [22], the system named is Mus musculus. The experiment can be described thus: In vivo efficacy against Streptococcus pneumoniae ATCC 6303 in mouse protection test after administration by oral gavage. A digest of the protocol:
as §2

Where [23] appears, read: Enterococcus faecium, ATCC 8043, read-out: MIC.
[24] abbreviates: Escherichia coli, read-out: MIC.
The mark [25] stands for this setting: Pseudomonas aeruginosa, read-out: MIC.
Where [26] appears, read: Burkholderia cepacia, read-out: MIC.
Where [27] appears, read: Staphylococcus aureus, read-out: MIC.
Where [28] appears, read: Staphylococcus aureus, NCTC 10649, read-out: MIC.
The mark [29] stands for this setting: Streptococcus pyogenes, read-out: MIC.
Where [30] appears, read: Pseudomonas aeruginosa, DPHP 5263, read-out: MIC.

In general, MIC refers to the smallest concentration in the dilution series that meets the test's criterion for growth inhibition. With `Cc1c(N2CC[C@H](N)C2)c(F)cn2c(=O)c(C(=O)O)cc(C3CC3)c12` (stereo in doubt; -(S)-3i) [ABT-719], the MIC in experiment [1] came to 0.02 µg/mL (≈ 0.0579 µM); in experiment [2], 0.02 µg/mL (≈ 0.0579 µM); in [3], 0.05 µg/mL (≈ 0.145 µM); in experiment [4], 0.39 µg/mL (≈ 1.13 µM); in experiment [5] it was 0.39 µg/mL (≈ 1.13 µM); in experiment [6] it was 0.78 µg/mL (≈ 2.26 µM). Also, the MIC in experiment [7] amounted to 0.01 µg/mL (≈ 0.029 µM); in [8], 0.02 µg/mL (≈ 0.0579 µM).

In general, ED50 refers to the dose at which the effect has come halfway, by size or by number of responders. Take `Cc1c(N2CC[C@@H](C)[C@H](N)C2)c(F)cn2c(=O)c(C(=O)O)cc(C3CC3)c12`: the ED50 in [9] was 24.5 mg/kg; in experiment [10], 4.3 mg/kg; in [11], 1 mg/kg; in experiment [12], 1 mg/kg; in experiment [13] it was 2.1 mg/kg; in [14] it was greater than 50 mg/kg. Further, the ED50 in [15] turned out to be 3 mg/kg; in [16], 0.6 mg/kg.

As to `Cc1c(N2CC[C@H](C)[C@@H](N)C2)c(F)cn2c(=O)c(C(=O)O)cc(C3CC3)c12`, the MIC in experiment [1] (setting [23]) worked out at 0.05 µg/mL (≈ 0.134 µM); in experiment [17] (setting [24]), 0.39 µg/mL (≈ 1.04 µM); in [3] (setting [25]), 0.39 µg/mL (≈ 1.04 µM); in experiment [5] (setting [26]), 3.1 µg/mL (≈ 8.3 µM); in experiment [6] (setting [27]), 0.39 µg/mL (≈ 1.04 µM); in [7] (setting [28]), 0.01 µg/mL (≈ 0.0268 µM). For the same compound, the MIC in [8] (setting [29]) came to 0.02 µg/mL (≈ 0.0536 µM). In addition, the ED50 was determined as 1.9 mg/kg in [10], 0.5 mg/kg in experiment [11], 2.3 mg/kg in experiment [18] and 1.7 mg/kg in experiment [16].

In the case of `CCCN[C@H]1CCN(c2c(F)cn3c(=O)c(C(=O)O)cc(C4CC4)c3c2C)C1`, the MIC is 0.39 µg/mL (≈ 1.01 µM) in experiment [1] (setting [23]); 0.2 µg/mL (≈ 0.516 µM) in experiment [17] (setting [24]); 1.56 µg/mL (≈ 4.03 µM) in [3] (setting [25]); 12.5 µg/mL (≈ 32.3 µM) in experiment [4] (setting [30]); 3.1 µg/mL (≈ 8 µM) in experiment [5] (setting [26]); 1.56 µg/mL (≈ 4.03 µM) in experiment [6] (setting [27]). The values for the MIC in experiment [7] (setting [28]) and in [8] (setting [29]) were 0.1 µg/mL (≈ 0.258 µM) and 0.2 µg/mL (≈ 0.516 µM), respectively. Besides, the ED50 in experiment [9] is greater than 8 mg/kg; in experiment [10], 25.4 mg/kg; in experiment [11] it was 4.3 mg/kg; in [15] it was greater than 10 mg/kg; in experiment [16] it was 1.1 mg/kg; in experiment [19], greater than 50 mg/kg.

With `Cc1c(N2C[C@H]3NCCO[C@@H]3C2)c(F)cn2c(=O)c(C(=O)O)cc(C3CC3)c12`, the MIC in experiment [1] (setting [23]) amounted to 0.2 µg/mL (≈ 0.516 µM); in experiment [17] (setting [24]), 0.78 µg/mL (≈ 2.01 µM); in experiment [3] (setting [25]), 1.56 µg/mL (≈ 4.03 µM); in [4] (setting [30]), 25 µg/mL (≈ 64.5 µM); in [5] (setting [26]), 3.1 µg/mL (≈ 8 µM); in experiment [6] (setting [27]), 0.78 µg/mL (≈ 2.01 µM). The MIC in [7] (setting [28]) stood at 0.05 µg/mL (≈ 0.129 µM); in [8] (setting [29]), 0.2 µg/mL (≈ 0.516 µM). Further, the ED50 in [9] is greater than 32 mg/kg; in [10] it was 11.5 mg/kg; in [11], 6 mg/kg; in experiment [14], greater than 50 mg/kg; in experiment [16], greater than 5 mg/kg; in experiment [20], greater than 20 mg/kg.

In the case of `CN[C@@H]1CN(c2c(F)cn3c(=O)c(C(=O)O)cc(C4CC4)c3c2C)C[C@H]1C` (stereo in doubt; 3v), the MIC in experiment [1] is 0.2 µg/mL (≈ 0.536 µM); in [17], 0.2 µg/mL (≈ 0.536 µM); in experiment [3], 0.39 µg/mL (≈ 1.04 µM); in experiment [4], 12.5 µg/mL (≈ 33.5 µM); in experiment [5], 1.56 µg/mL (≈ 4.18 µM); in experiment [6], 1.56 µg/mL (≈ 4.18 µM). In addition, the MIC in experiment [7] was found to be 0.02 µg/mL (≈ 0.0536 µM); in experiment [8], 0.2 µg/mL (≈ 0.536 µM). The ED50 in experiment [9] is 16.1 mg/kg; in [21] it was greater than 50 mg/kg; in experiment [10] it was 6.3 mg/kg; in experiment [11], 1.6 mg/kg; in experiment [22] it was 13 mg/kg; in [13], 5 mg/kg. Further, the median effective dose (ED50) turned out to be 9.1 mg/kg in experiment [15] and 2.8 mg/kg in [16].
